In ChEMBL document CHEMBL1126822, “7 alpha-Methyl- and 11 beta-ethoxy-substitution of [125I]-16 alpha-iodoestradiol: effect on estrogen receptor-mediated target tissue uptake” (J Med Chem, 1993):

How the values were obtained:
Type in all cases: ADME, organism-based
Conditions in all cases: in vivo
Rattus norvegicus [1] = experiment: Tissue uptake (plasma) of [125I]- after administration of [125I]-labeled compound to immature female rats (n=5) in the absence of 60 microg coinjected estradiol after 1 hour
How it was run: (§1)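 Immature female Fischer rats, 24 days old, 55-60 g, unanesthetized in retention cages, got HPLC-purified n.c.a. 125I-labeled steroid (3 μCi, 111 kBq) by lateral tail vein. Dose was given in 200 μL saline with 9% ethanol and 1% Tween-80. Deep ether anesthesia, axillary artery cut; tissues KCl-washed, blotted, weighed, gamma-counted as % ID/g; variation as small-sample-corrected %CV.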

Rattus norvegicus [2] = experiment: Tissue uptake (uterus) of [125I]- after administration of [125I]-labeled compound to immature female rats (n=3) in the absence of 60 microg coinjected estradiol after 24 hours; how it was run: as §1
Rattus norvegicus [3] = experiment: Tissue uptake (plasma) of [125I]- after administration of [125I]-labeled compound to immature female rats (n=4) in the absence of 60 microg coinjected estradiol after 5 hours; how it was run: as §1
Rattus norvegicus [4] = experiment: Tissue uptake (blood) of [125I]- after administration of [125I]-labeled compound to immature female rats (n=3) in the absence of 60 microg coinjected estradiol. (24 hours after injection) (% coefficient of variation)
How it was run: (§2)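 Immature female Fischer rats, 24 days old, 55-60 g, unanesthetized in retention cages, given HPLC-purified 125I-labeled steroid (3 μCi, 111 kBq) via lateral tail vein in 200 μL of 9% ethanol-saline with 1% Tween-80. The blocking group was coinjected with 60 μg unlabeled estradiol and sampled at 1 h. Animals were killed under ether at 0.5-24 h. Tissues were KCl-washed, blotted, weighed and gamma-counted. Results are % ID/g, with variation as small-sample-corrected %CV.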

Rattus norvegicus [5] = experiment: Tissue uptake (plasma) of [125I]- after administration of [125I]-labeled compound to immature female rats (n=4) in the absence of 60 microg coinjected estradiol after 2 hours; how it was run: as §2
Rattus norvegicus [6] = experiment: Tissue uptake (uterus) of [125I]- after administration of [125I]-labeled compound to immature female rats (n=3) in the absence of 60 microg coinjected estradiol. (0.5 hours after injection) (% coefficient of variation); how it was run: as §1
Rattus norvegicus [7] = experiment: Tissue uptake (blood) of [125I]- after administration of [125I]-labeled compound to immature female rats (n=4) in the absence of 60 microg coinjected estradiol after 5 hours; how it was run: as §2
Rattus norvegicus [8] = experiment: Tissue uptake (brain) of [125I]- after administration of [125I]-labeled compound to immature female rats (n=5) in the absence of 60 microg coinjected estradiol after 1 hour; how it was run: as §2
Rattus norvegicus [9] = experiment: Tissue uptake (brain) of [125I]- after administration of [125I]-labeled compound to immature female rats (n=4) in the absence of 60 microg coinjected estradiol after 5 hours; how it was run: as §2
Rattus norvegicus [10] = experiment: Tissue uptake (brain) of [125I]- after administration of [125I]-labeled compound to immature female rats (n=3) in the absence of 60 microg coinjected estradiol after 24 hours; how it was run: as §2
Rattus norvegicus [11] = experiment: Tissue uptake (brain) of [125I]- after administration of [125I]-labeled compound to immature female rats (n=4) in the absence of 60 microg coinjected estradiol after 2 hours; how it was run: as §2

Work on `C[C@@H]1Cc2cc(O)ccc2[C@H]2CC[C@]3(C)[C@@H](O)[C@H](I)C[C@H]3[C@H]12` yielded an ID/g (Rattus norvegicus [1]) of 0.58%, an ID/g (Rattus norvegicus [2]) of 1.64% and an ID/g (Rattus norvegicus [3]) of 0.41%. For the same compound, the ID/g (Rattus norvegicus [4]) was 0.03%, the ID/g (Rattus norvegicus [5]) was 0.49% and the ID/g (Rattus norvegicus [6]) was 4.32%.
`CCO[C@H]1C[C@]2(C)[C@@H](O)[C@H](I)C[C@H]2[C@@H]2CCc3cc(O)ccc3[C@H]21` gave an ID/g (Rattus norvegicus [7]) of 0.7%, an ID/g (Rattus norvegicus [8]) of 0.39% and an ID/g (Rattus norvegicus [9]) of 0.14%. For the same compound, the ID/g (Rattus norvegicus [10]) was 0.04% and the ID/g (Rattus norvegicus [11]) was 0.25%.
